Results as given in ChEMBL document CHEMBL5620421, “2,6-Disubstituted 7-(naphthalen-2-ylmethyl)-7H-purines as a new class of potent antitubercular agents inhibiting DprE1” (Eur J Med Chem, 2023).
Converted amounts (≈) assume the structure as drawn.

Tests used:
Format in all cases: functional
Mycobacterium avium [1] = assay: Antitubercular activity against Mycobacterium avium CNCTC My 330/88 assessed as inhibition of bacterial growth measured after 21 days of incubation by Sulas semisynthetic medium based assay; details: CNCTC My 330/88, 504 h, time 21 day
Method in brief: (§1)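 M. avium was tested by the micromethod in Sula's semisynthetic medium. Compounds in DMSO at 1000 to 0.5 μmol/L. Incubation at 37 °C, read at 14 and 21 days. MIC is the lowest concentration giving >99% growth inhibition.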

[2] = test system: Mycobacterium tuberculosis; assay: Antitubercular activity against Mycobacterium tuberculosis CNCTC My 331/88 (H37Rv) assessed as inhibition of bacterial growth measured after 14 days of incubation by Sulas semisynthetic medium based assay; details: 336 h, time 14 day
Method in brief: (§2)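 Micromethod MIC in Sula's semisynthetic medium. MIC is the lowest concentration inhibiting >99% of the mycobacterial population. Isoniazid was the standard drug.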

Mycobacterium avium [3] = assay: Antitubercular activity against Mycobacterium avium CNCTC My 330/88 assessed as inhibition of bacterial growth measured after 14 days of incubation by Sulas semisynthetic medium based assay; details: CNCTC My 330/88, 336 h, time 14 day; method in brief: as §1
Mycobacterium kansasii [4] = assay: Antitubercular activity against Mycobacterium kansasii CNCTC My 235/80 assessed as inhibition of bacterial growth measured after 14 days of incubation by Sulas semisynthetic medium based assay; details: CNCTC My 235/80, 336 h, time 14 day
Method in brief: (§3)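 Micromethod in Sula's semisynthetic medium. MIC is the lowest concentration inhibiting >99% of the mycobacterial population. Isoniazid was the standard.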

[5] = test system: Mycobacterium tuberculosis; assay: Antitubercular activity against Mycobacterium tuberculosis CNCTC My 331/88 (H37Rv) assessed as inhibition of bacterial growth measured after 21 days of incubation by Sulas semisynthetic medium based assay; details: 504 h, time 21 day; method in brief: as §2
Mycobacterium kansasii [6] = assay: Antitubercular activity against Mycobacterium kansasii CNCTC My 235/80 assessed as inhibition of bacterial growth measured after 21 days of incubation by Sulas semisynthetic medium based assay; details: CNCTC My 235/80, 504 h, time 21 day; method in brief: as §3
Mycobacterium kansasii [7] = assay: Antitubercular activity against Mycobacterium kansasii CNCTC My 235/80 assessed as inhibition of bacterial growth measured after 7 days of incubation by Sulas semisynthetic medium based assay; details: CNCTC My 235/80, 168 h, time 7 day; method in brief: as §3

Row | Structure (SMILES) | MIC99 (Mycobacterium avium [1]) | MIC99 [2] | MIC99 (Mycobacterium avium [3]) | MIC99 (Mycobacterium kansasii [4]) | MIC99 [5] | MIC99 (Mycobacterium kansasii [6]) | MIC99 (Mycobacterium kansasii [7])
1 | Clc1ncnc2ncn(Cc3ccc4ccccc4c3)c12 | > 1000 µM | 125 µM (≈ 36.8 µg/mL) | > 1000 µM | > 1000 µM | 125 µM (≈ 36.8 µg/mL) | > 1000 µM | 1000 µM (≈ 295 µg/mL)
2 | CN(C)CCNc1nc(N2CCOCC2)nc2ncn(Cc3ccc4ccccc4c3)c12 | 500 µM (≈ 216 µg/mL) | 32 µM (≈ 13.8 µg/mL) | 500 µM (≈ 216 µg/mL) | 125 µM (≈ 53.9 µg/mL) | 64 µM (≈ 27.6 µg/mL) | 125 µM (≈ 53.9 µg/mL) | 64 µM (≈ 27.6 µg/mL)
3 | O=c1[nH]c(N2CCOCC2)nc2c1ncn2Cc1ccc(Cl)c(Cl)c1 | > 250 µM | > 250 µM | > 250 µM | > 250 µM | > 250 µM | > 250 µM | > 250 µM
4 | COCCN(C)c1nc2ncn(Cc3ccc4ccccc4c3)c2c(=O)[nH]1 | > 500 µM | > 500 µM | > 500 µM | > 500 µM | > 500 µM | > 500 µM | > 500 µM
5 | COCCNc1nc2ncn(Cc3ccc4ccccc4c3)c2c(=O)[nH]1 | > 500 µM | > 500 µM | > 500 µM | > 500 µM | > 500 µM | > 500 µM | > 500 µM
6 | Oc1nc(N2CCOCC2)nc2ncn(Cc3ccccc3)c12 | > 500 µM | > 500 µM | > 500 µM | > 500 µM | > 500 µM | > 500 µM | > 500 µM
7 | CC(C)c1ccc(Cn2cnc3c(=O)[nH]c(N4CCOCC4)nc32)cc1 | > 250 µM | 125 µM (≈ 44.2 µg/mL) | > 250 µM | > 250 µM | > 250 µM | > 250 µM | > 250 µM
8 | O=c1[nH]c(N2CCOCC2)nc2c1ncn2Cc1ccccc1 | > 500 µM | > 500 µM | > 500 µM | > 500 µM | > 500 µM | > 500 µM | > 500 µM
9 | O=c1[nH]c(N2CCOCC2)nc2ncn(-c3ccsc3)c12 | > 500 µM | > 500 µM | > 500 µM | > 500 µM | > 500 µM |  | > 500 µM
10 | O=c1[nH]c(N2CCOCC2)nc2ncn(-c3cccc4c3sc3ccccc34)c12 | > 250 µM | > 250 µM | > 250 µM | > 250 µM | > 250 µM | > 250 µM | > 250 µM
11 | O=c1[nH]c(NC2CCC2)nc2ncn(Cc3ccc4ccccc4c3)c12 | > 500 µM | > 500 µM | > 500 µM | > 500 µM | > 500 µM | > 500 µM | > 500 µM
12 | COc1ccc(Cn2cnc3c(=O)[nH]c(N4CCOCC4)nc32)cc1 | > 500 µM | > 500 µM | > 500 µM | > 500 µM | > 500 µM | > 500 µM | > 500 µM
13 | c1ccc2cc(Cn3cnc4nc(N5CCOCC5)nc(NCc5ccncc5)c43)ccc2c1 | 500 µM (≈ 226 µg/mL) | 8 µM (≈ 3.61 µg/mL) | 250 µM (≈ 113 µg/mL) | 64 µM (≈ 28.9 µg/mL) | 8 µM (≈ 3.61 µg/mL) | 64 µM (≈ 28.9 µg/mL) | 64 µM (≈ 28.9 µg/mL)
14 | O=c1[nH]c(N2CC3(COC3)C2)nc2ncn(Cc3ccc4ccccc4c3)c12 | > 500 µM | > 500 µM | > 500 µM | > 500 µM | > 500 µM | > 500 µM | > 500 µM
15 | O=c1[nH]c(NCCO)nc2ncn(Cc3ccc4ccccc4c3)c12 | > 500 µM | > 500 µM | > 500 µM | > 500 µM | > 500 µM | > 500 µM | > 500 µM
16 | COc1cccc(Cn2cnc3c(=O)[nH]c(N4CCOCC4)nc32)c1 | > 500 µM | > 500 µM | > 500 µM | > 500 µM | > 500 µM | > 500 µM | > 500 µM
